Measurements of several laboratories.
Compare with care: the assays were run in different laboratories.
Effect on: enzyme activity
Mode: inhibitor
PIK3CA: Phosphatidylinositol 4,5-bisphosphate 3-kinase catalytic subunit alpha isoform (PIK3CA, Homo sapiens, UniProt P42336)
KDR: Vascular endothelial growth factor receptor 2 (KDR, Homo sapiens, UniProt P35968)
PIK3CB: Phosphatidylinositol 4,5-bisphosphate 3-kinase catalytic subunit beta isoform (PIK3CB, Homo sapiens, UniProt P42338)

SMILES | target | assay | IC50 [nM]
O=C1C(=Nc2ccccc2I)c2ccccc2N1Cc1ccc(Br)cc1 | PIK3CA | ADP detection | 298
CN(C)C(=O)c1cc2cnc(Nc3ccc(-c4ccc5c(=O)cc(N6CCNCC6)oc5c4)cc3)nc2n1C1CCCC1 | PIK3CA | radiometric | > 10000
COc1ccc(-c2cc(=O)c3c(O)cc(O[C@@H]4O[C@H](CO[C@@H]5O[C@@H](C)[C@H](O)[C@@H](O)[C@H]5O)[C@@H](O)[C@H](O)[C@H]4O)cc3o2)cc1O | KDR | TR-FRET | 32700
Cc1ccc(CN2C(=O)C(=Nc3cccc(Cl)c3)c3ccccc32)cc1 | PIK3CA | ADP detection | 27.6
COc1ccc(Nc2nc(Nc3ccc4ncccc4c3)nc(N3CCOCC3)n2)cc1 | PIK3CA | ADP detection | 1290
CN(C)C(=O)c1cc2cnc(Nc3ccc(-c4cccc5c(=O)cc(N6CCOCC6)oc45)c(F)c3)nc2n1C1CCCC1 | PIK3CA | radiometric | 182
CCc1ccc(N=C2C(=O)Nc3ccccc32)cc1 | PIK3CB | ADP detection | 270
O=[N+]([O-])c1cc(I)c(O)c(C=NNc2ccc(Br)cc2)c1 | KDR | ATP luminescence | 6520
CN(C)C(=O)c1cc2cnc(Nc3ccc4c(=O)cc(N5CCNCC5)oc4c3)nc2n1C1CCCC1 | PIK3CA | radiometric | > 10000
O=[N+]([O-])c1cc(I)c(O)c(C=NNc2ccc(C(F)(F)F)cc2)c1 | KDR | ATP luminescence | 4440
CC(C)C[C@H](NC(=O)[C@@H](NC(=O)N[C@@H](Cc1ccccc1)C(=O)O)[C@@H]1CCN=C(N)N1)C(=O)N[C@H](C=O)Cc1ccccc1 | Cathepsin G (CTSG, Homo sapiens, UniProt P08311) |  | 4190
CCc1ccc(N=C2C(=O)N(Cc3ccccc3)c3ccccc32)cc1 | PIK3CB | ADP detection | 22.1
Cc1c(N2CCOCC2)oc2c(-c3ccc(Nc4ncc5cc(C(=O)N(C)C)n(C6CCCC6)c5n4)cc3F)cccc2c1=O | PIK3CA | radiometric | > 10000
O=C1C(=Nc2ccc(Cl)cc2Br)c2ccccc2N1Cc1ccc(Br)cc1 | PIK3CB | ADP detection | 34.4
CN(C)C(=O)c1cc2cnc(Nc3cc(C(=O)O)cc(-c4ccc5c(=O)cc(N6CCOCC6)oc5c4)c3)nc2n1C1CCCC1 | PIK3CA | radiometric | 111
O=C1C(=Nc2ccc(Cl)cc2)c2ccccc2N1Cc1cccc(Cl)c1 | PIK3CA | ADP detection | 322
CN(C)C(=O)c1cc2cnc(Nc3cncc(-c4cccc5c(=O)cc(N6CCOCC6)oc45)c3)nc2n1C1CCCC1 | PIK3CA | radiometric | > 10000
O=[N+]([O-])c1ccc(O)c(C=NNc2ccc(Cl)cc2)c1 | KDR | ATP luminescence | 21200
CN(C)C(=O)c1cc2cnc(Nc3ccc(-c4cccc5c(=O)cc(N6CCNCC6)oc45)cc3)nc2n1C1CCCC1 | PIK3CA | radiometric | > 10000
O=[N+]([O-])c1cc(Br)c(O)c(C=NNc2ccc(Cl)cc2)c1 | KDR | ATP luminescence | 7700
CC1=C(/C=C/C(C)=C/C=C/C(C)=C/C=C/C=C(C)/C=C/C=C(C)/C=C/C2=C(C)CCCC2(C)C)C(C)(C)CCC1 | KDR | TR-FRET | > 40000
CN(C)C(=O)c1cc2cnc(Nc3ccc(-c4ccc5c(=O)cc(N6CCOCC6)oc5c4)cc3)nc2n1C1CCCC1 | PIK3CA | radiometric | 5780
O=[N+]([O-])c1cc(I)c(O)c(C=NNc2ccccc2)c1 | KDR | ATP luminescence | 4970
Cc1cccc(N=C2C(=O)N(Cc3cccc(Cl)c3)c3ccccc32)c1 | PIK3CB | ADP detection | 33.9
O=C1/C(=C/c2ccc3ccccc3c2O)NC(=S)N1c1ccccc1 | KDR | ELISA | 235
O=[N+]([O-])c1cc(I)c(O)c(C=NNc2ccc(Cl)cc2)c1 | KDR | ATP luminescence | 7830
Cc1cccc(N=C2C(=O)Nc3ccccc32)c1 | PIK3CB | ADP detection | 134
